Measurements taken from ChEMBL document CHEMBL1139453, “Potent inhibitors of the Plasmodium falciparum enzymes plasmepsin I and II devoid of cathepsin D inhibitory activity” (J Med Chem, 2004).

Columns and labels:
[1] = biological target: Plasmepsin II (Plasmodium falciparum, UniProt P46925); assay: Inhibitory activity against protease plasmepsin-2 (Plm II) of Plasmodium falciparum
Procedure, shortened: (§1)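 Plm II: 3 nM pro-enzyme, pro-sequence cleaved by 40 min room-temperature preincubation; Plm I amount matched to similar activity. Buffer 100 mM sodium acetate pH 4.5, 10% glycerol, 0.01% Tween 20. Inhibitor (up to 1500 nM Plm I, 2500 nM Plm II; 1% DMSO final), then 3 μM FRET substrate; fluorescence over 10 min. Competitive Langmuir IC50 converted to Ki via Michaelis–Menten Km.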

[2] = biological target: Plasmepsin I (Plasmodium falciparum, UniProt P39898); assay: Inhibitory activity against protease plasmepsin-1 (Plm I) of Plasmodium falciparum; procedure, shortened: as §1
[3] = biological target: T1, Cathepsin D (Homo sapiens, UniProt P07339); assay: Inhibitory activity against human Cathepsin D; Range
Procedure, shortened: (§2)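 Human liver Cat D, 50 ng/mL pro-form, activated 20 min at 37 °C in 100 mM sodium acetate pH 4.5, 10% glycerol, 0.01% Tween 20. Inhibitor (tested up to 2000 nM, final DMSO 1%) added before 3 μM DABCYL-Glu-Arg-Nle-Phe-Leu-Ser-Phe-Pro-EDANS. Fluorescence rise followed 10 min. IC50 from Langmuir fit assuming competitive inhibition; Ki = IC50/(1+[S]/Km).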

[4] = tested on: Plasmodium falciparum; assay: In vitro percent inhibition of Plasmodium falciparum 3D7 in human erythrocyte at 5 uM; assay type: functional
Procedure, shortened: (§3)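 Synchronous P. falciparum 3D7 early trophozoites (~1% haematocrit, 1% parasitaemia) in human erythrocytes, labelled with [3H]hypoxanthine 10 μCi mL⁻¹; compound added (1–5 μM final, DMSO up to 1% v/v), 30 h at 37 °C in gassed boxes to schizont stage. Filter-harvested, β-counted; radioactivity relative to DMSO-only wells; four independent experiments per concentration.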

[5] = tested on: Plasmodium falciparum; assay: Percent inhibition for Plasmodium falciparum at 5 uM; assay type: functional; procedure, shortened: as §3
[6] = biological target: T1, Cathepsin D; assay: Inhibitory activity against human cathepsin D; procedure, shortened: as §2

T1 sequence (P07339 65-162 limits assumed): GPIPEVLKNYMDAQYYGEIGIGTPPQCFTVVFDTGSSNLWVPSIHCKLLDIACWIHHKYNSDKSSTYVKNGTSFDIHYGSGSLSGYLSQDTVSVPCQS
T1 sequence (P07339 169-412 limits assumed): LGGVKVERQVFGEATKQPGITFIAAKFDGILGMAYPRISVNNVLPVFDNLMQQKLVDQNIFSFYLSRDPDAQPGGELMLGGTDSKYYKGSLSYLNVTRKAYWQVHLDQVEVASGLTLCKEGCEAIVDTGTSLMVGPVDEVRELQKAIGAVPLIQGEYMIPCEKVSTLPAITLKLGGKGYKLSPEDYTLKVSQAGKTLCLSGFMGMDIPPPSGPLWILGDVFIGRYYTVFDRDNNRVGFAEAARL
Chain of Plasmepsin II (P46925 whole entry): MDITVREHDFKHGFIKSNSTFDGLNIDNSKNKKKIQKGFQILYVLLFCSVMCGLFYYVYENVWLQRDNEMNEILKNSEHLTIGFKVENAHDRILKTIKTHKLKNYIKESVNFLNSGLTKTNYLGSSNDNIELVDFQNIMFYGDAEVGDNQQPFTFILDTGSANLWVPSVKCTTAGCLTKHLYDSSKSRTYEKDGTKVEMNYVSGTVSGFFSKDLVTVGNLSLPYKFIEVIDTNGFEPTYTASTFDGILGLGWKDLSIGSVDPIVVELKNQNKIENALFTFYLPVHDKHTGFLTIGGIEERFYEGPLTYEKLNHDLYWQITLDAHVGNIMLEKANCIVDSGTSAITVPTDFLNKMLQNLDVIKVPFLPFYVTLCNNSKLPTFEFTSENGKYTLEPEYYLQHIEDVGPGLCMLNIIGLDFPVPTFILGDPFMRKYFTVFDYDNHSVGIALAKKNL
Chain of Plasmepsin I (P39898 whole entry): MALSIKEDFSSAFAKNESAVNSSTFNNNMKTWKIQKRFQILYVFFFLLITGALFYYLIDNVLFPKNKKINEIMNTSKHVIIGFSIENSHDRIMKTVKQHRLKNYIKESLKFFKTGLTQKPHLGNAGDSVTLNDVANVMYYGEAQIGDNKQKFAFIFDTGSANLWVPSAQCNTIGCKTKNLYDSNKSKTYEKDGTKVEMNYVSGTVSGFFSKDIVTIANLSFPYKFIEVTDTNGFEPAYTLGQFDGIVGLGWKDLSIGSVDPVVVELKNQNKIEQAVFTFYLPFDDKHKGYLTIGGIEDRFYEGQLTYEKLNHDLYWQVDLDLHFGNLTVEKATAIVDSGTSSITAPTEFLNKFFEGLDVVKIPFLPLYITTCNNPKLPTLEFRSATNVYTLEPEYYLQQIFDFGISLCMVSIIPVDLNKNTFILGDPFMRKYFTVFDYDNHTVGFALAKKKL

Row | SMILES | Ki [1] | Ki [2] | Ki [3] | Ki [6] | inhibition at 5 µM [4] | inhibition at 5 µM [5]
1 | CNC(=O)[C@@H](NC(=O)[C@H](OCc1ccccc1)[C@H](O)[C@@H](O)[C@@H](OCc1ccccc1)C(=O)N[C@H](C(=O)NC)C(C)C)C(C)C | 3800 nM |  |  |  |  | 
2 | C=CCO[C@@H](CN[C@H]1c2ccccc2C[C@H]1O)[C@H](O)[C@@H](O)[C@@H](OCC=C)C(=O)N[C@H]1c2ccccc2C[C@H]1O | > 2500 nM | > 1500 nM | > 2000 nM |  | 50% | 
3 | CC(C)[C@H](NC(=O)CCc1c[nH]c2ccccc12)C(=O)N[C@@H](Cc1ccccc1)[C@@H](O)CN[C@@H](Cc1ccc(-c2ccccc2)cc1)C(N)=O | 11 nM | 2.6 nM |  | 30 nM |  | 56%
4 | C=CCO[C@@H](C(=O)N[C@H](C(=O)NC)C(C)C)[C@H](O)[C@@H](O)[C@@H](OCC=C)C(=O)N[C@H](C(=O)NC)C(C)C | 4100 nM |  |  |  |  | 
5 | C[Si](C)(C)C#C/C=C/CO[C@@H](C(=O)N[C@H]1c2ccccc2C[C@H]1O)[C@H](O)[C@@H](O)[C@@H](OC/C=C/C#C[Si](C)(C)C)C(=O)N[C@H]1c2ccccc2C[C@H]1O | 130 nM | 37 nM |  | > 2000 nM |  | 
6 | C=CCO[C@@H](C(=O)N[C@H]1c2ccccc2C[C@H]1O)[C@H](O)[C@@H](O)[C@@H](OCC=C)C(=O)N[C@H]1c2ccccc2C[C@H]1O | 96 nM | 163 nM |  | > 2000 nM | 0% | 
7 | COc1ncc(/C=C/CO[C@@H](C(=O)N[C@H]2c3ccccc3C[C@H]2O)[C@H](O)[C@@H](O)[C@@H](OC/C=C/c2cnc(OC)nc2OC)C(=O)N[C@H]2c3ccccc3C[C@H]2O)c(OC)n1 | 13 nM | 8.4 nM |  | > 2000 nM | 2% | 
8 | O=C(N[C@H]1c2ccccc2C[C@H]1O)[C@H](OCc1ccccc1)[C@H](O)[C@@H](O)[C@@H](OCc1ccccc1)C(=O)N[C@H]1c2ccccc2C[C@H]1O | 85 nM | 25 nM |  | > 2000 nM |  | 
9 | O=C(N[C@H]1c2ccccc2C[C@H]1O)[C@H](OC/C=C/C#Cc1ccccc1)[C@H](O)[C@@H](O)[C@@H](OC/C=C/C#Cc1ccccc1)C(=O)N[C@H]1c2ccccc2C[C@H]1O | 41 nM | 7.2 nM |  | > 2000 nM |  | 
10 | COC(=O)/C=C/C=C/CO[C@@H](C(=O)N[C@H]1c2ccccc2C[C@H]1O)[C@H](O)[C@@H](O)[C@@H](OC/C=C/C=C/C(=O)OC)C(=O)N[C@H]1c2ccccc2C[C@H]1O | 8.9 nM | 3.7 nM |  | > 2000 nM | 51% | 

More lines, main results first:

Row | Ki [1] | Ki [2] | Ki [3] | Ki [6] | SMILES | inhibition at 5 µM [4] | inhibition at 5 µM [5]
11 | 6 nM | 0.8 nM |  | > 2000 nM | CC(=O)c1ccc(/C=C/CO[C@@H](C(=O)N[C@H]2c3ccccc3C[C@H]2O)[C@H](O)[C@@H](O)[C@@H](OC/C=C/c2ccc(C(C)=O)cc2)C(=O)N[C@H]2c3ccccc3C[C@H]2O)cc1 | 78% | 
12 | 47 nM | 27 nM |  | > 2000 nM | O=C(N[C@H]1c2ccccc2C[C@H]1O)[C@H](OC/C=C/Br)[C@H](O)[C@@H](O)[C@@H](OC/C=C/Br)C(=O)N[C@H]1c2ccccc2C[C@H]1O |  | 
13 | 29 nM | 1.4 nM |  | > 2000 nM | O=C(N[C@H]1c2ccccc2C[C@H]1O)[C@H](OC/C=C/c1ccccc1)[C@H](O)[C@@H](O)[C@@H](OC/C=C/c1ccccc1)C(=O)N[C@H]1c2ccccc2C[C@H]1O |  | 
14 | 181 nM | 23 nM |  | > 2000 nM | Cc1noc(C)c1/C=C/CO[C@@H](C(=O)N[C@H]1c2ccccc2C[C@H]1O)[C@H](O)[C@@H](O)[C@@H](OC/C=C/c1c(C)noc1C)C(=O)N[C@H]1c2ccccc2C[C@H]1O |  | 
15 | 129 nM | 5.8 nM |  | > 2000 nM | Cc1ccc(/C=C/CO[C@@H](C(=O)N[C@H]2c3ccccc3C[C@H]2O)[C@H](O)[C@@H](O)[C@@H](OC/C=C/c2ccc(C)cc2)C(=O)N[C@H]2c3ccccc3C[C@H]2O)cc1 |  | 
16 | 37 nM | 32 nM |  | > 2000 nM | C#C/C=C/CO[C@@H](C(=O)N[C@H]1c2ccccc2C[C@H]1O)[C@H](O)[C@@H](O)[C@@H](OC/C=C/C#C)C(=O)N[C@H]1c2ccccc2C[C@H]1O |  | 
17 | 14 nM | 0.5 nM |  | > 2000 nM | O=C(N[C@H]1c2ccccc2C[C@H]1O)[C@H](OC/C=C/c1ccc2c(c1)OCO2)[C@H](O)[C@@H](O)[C@@H](OC/C=C/c1ccc2c(c1)OCO2)C(=O)N[C@H]1c2ccccc2C[C@H]1O | 61% | 
18 | 59 nM | 2.5 nM |  | > 2000 nM | O=C(N[C@H]1c2ccccc2C[C@H]1O)[C@H](OC/C=C/c1ccc(F)cc1)[C@H](O)[C@@H](O)[C@@H](OC/C=C/c1ccc(F)cc1)C(=O)N[C@H]1c2ccccc2C[C@H]1O |  | 
19 | 15 nM | 4.4 nM |  | > 2000 nM | O=C(N[C@H]1c2ccccc2C[C@H]1O)[C@H](OC/C=C/C=C/c1ccccc1)[C@H](O)[C@@H](O)[C@@H](OC/C=C/C=C/c1ccccc1)C(=O)N[C@H]1c2ccccc2C[C@H]1O |  | 
20 | 15 nM | 1.3 nM |  | > 2000 nM | O=C(N[C@H]1c2ccccc2C[C@H]1O)[C@H](OC/C=C/c1ccsc1)[C@H](O)[C@@H](O)[C@@H](OC/C=C/c1ccsc1)C(=O)N[C@H]1c2ccccc2C[C@H]1O |  | 
